The data set is described as follows: Toxicity liver stage against HepG2, at 10uM. The format is cell-based. The arrangement: test concentration 10 uM, cell line HepG2-A16-CD81EGFP. Conditions: human, HepG2-A16-CD81EGFP cells; read-out: INHIBITION
The essentials: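 Uninfected HepG2-A16-CD81EGFP cells, 3 × 10^3 per well, 1536-well, plated on prespotted compound at 10 μM final, parasite-free screening media added to match infected plates; puromycin 10 μM positive, DMSO 0.5% negative; run in parallel with 48 h PbLuc assay at 37 °C, 5% CO2; viability by CellTiter-Glo luminescence, normalized to controls.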
For the molecule `COCCN1C(=O)CCC12CCN(C(=O)NC(C)C)CC2`, the cytotoxicity at 10 µM was 4.45%.
Next, `N#Cc1cn(CCCN2CCc3ccccc32)c(=O)[nH]c1=O`: 6.48%.
As for `CN(C)c1cccc(CNC(=O)Nc2cc(C#N)ccc2Cl)n1`, the cytotoxicity at 10 µM came to 21.6%.
Next, `COCC(O)CN(C)C(=O)NCc1ccc(S(C)(=O)=O)cc1` (stereo not drawn): 1.72%; `Cc1nc2c(c(NC(C)c3nnn[nH]3)n1)Cc1ccccc1OC2` (stereo not drawn): 1.07%; `O=C(NCC(O)c1ccc(F)cc1)C1CCN(C2CCCCC2)CC1` (stereo not drawn): 5.67%.
Next, `CCN(CCc1nccs1)C(=O)c1ncoc1C`: 11.3%.
Next, `CC(C)(C)c1nc(CN2CCCC2c2nnc3ccccn23)no1` (stereo not drawn): -1.99%; `CSC1(CNC(=O)N(C)Cc2sccc2C)CCOCC1`: -57.4%; `Cc1ccc(NCCNC(=O)c2cc(CC(C)C)n[nH]2)nn1`: 0.37%.
For `CCn1cnnc1C1CCN(C(=O)c2ccccc2F)CC1`, the cytotoxicity at 10 µM was -5.13%.
On to `COc1nc2c(cc1C(=O)N1CCCOC(Cn3cccn3)C1)CCC2` (stereo not drawn), for which the cytotoxicity at 10 µM is -52.1%.
The value for `O=C(CNC(=O)c1ccc(Cl)cc1)Nc1nccs1` was -7.55%.
Next, `CCOc1ccccc1C(=O)N1CCCC(O)(CN(C)C)C1` (stereo not drawn): -1.73%.
Next, `Cc1ccc(CNC(=O)N2CCc3ccccc3C2CO)s1` (stereo not drawn): 2%; `CCc1nc(CNc2cc(Cl)ccc2OCC2CCCO2)no1` (stereo not drawn): 8.84%; `CC(C)CCN1C2(CCN(C(=O)N(C)C)C2)c2ccccc2S1(=O)=O` (stereo not drawn): 2.11%.
In the case of `CC(C)S(=O)(=O)N(C)C(=O)CCc1ccsc1`, the cytotoxicity at 10 µM is 5.2%.
On to `CC[C@H]1NCCC[C@]12CCC(=O)N2Cc1ccncc1`, for which the cytotoxicity at 10 µM is 6.29%.
As for `CNC(=O)C1(C)CCCN(c2cnccn2)C1` (stereo not drawn), the cytotoxicity at 10 µM was -25.3%.
Next, `COCCOc1ccc(NC(=O)N2CCCC2c2cc(C)no2)cn1` (stereo not drawn): 5.32%; `CCOCC1CN(Cc2ccoc2)Cc2nn(C)cc21` (stereo not drawn): -2.8%.
The value for `CC(C)c1nc(CN2CCN(C(=O)OC(C)(C)C)C(C)C2)no1` (stereo not drawn) was 1.62%.
The value for `Cn1c(CN2CCCC(c3noc(C4CC4)n3)C2)cc(=O)n(C)c1=O` (stereo not drawn) was -11.2%; that for `CC(=O)CCC(=O)N1CCC2(CC1)N=C(CCC(C)C)NC2=O` was -7.14%.
As to `CCOC(=O)NC1CCCN(c2cncc(Br)c2)C1` (stereo not drawn), the cytotoxicity at 10 µM is -46.4%.
Next, `CN(C)C(=O)CN1CCO[C@H]2CN(Cc3cccc(F)c3)C[C@H]21`: -97.2%.
Consider `CC(C)(C)n1ncc2c1NC(=O)CC2c1c(F)cccc1F` (stereo not drawn), for which the cytotoxicity at 10 µM was -1.53%.
With `O=C(C(c1ccc(F)cc1)N1CCCCC1)N1CCn2cncc2C1` (stereo not drawn), the cytotoxicity at 10 µM was -0.628%.
The value for `CC(COc1ccccc1)NS(C)(=O)=O` (stereo not drawn) was -4.05%; that for `COCc1cccc(CNC(=O)c2c(C)noc2C(C)C)c1` was 0.153%; that for `COc1cc(N2C[C@H]3CCC[C@@H](CN4CCCC4)[C@H]3C2)ncn1` was -79%.
Next, `COCCNC(=O)c1cc(C(C)C)nc(N2CCCCC2)n1`: 9.04%.
The value for `CCC(CNC(=O)c1cc(CC(C)C)nn1C)N(C)CC` (stereo not drawn) was -5.99%.
Take `CC(C)Nc1ncnc2c1CCN(C(=O)NCc1cccc(F)c1)CC2`: the cytotoxicity at 10 µM was -110%.
The value for `Cc1ccc(C(=O)NS(=O)(=O)c2cc(Br)ccc2C)c(=O)[nH]1` was -2.27%; that for `COc1cc(C(=O)NS(=O)(=O)c2cccc(C#N)c2)ccc1C` was -9.29%; that for `O=C(Cc1ccsc1)N1C[C@@H]2C[C@@H](c3nnc(C4CC4)o3)O[C@@H]2C1` was -142%.
Next, `Cn1nc(C(C)(C)C)cc1NC(=O)Cn1ccccc1=O`: -10.5%; `CCc1ocnc1C(=O)N1CCOC(c2nc(C)n[nH]2)C1` (stereo not drawn): -12%.
Next, `CC(=O)NCc1cc2n(n1)CCN(Cc1cccc(Cl)c1F)C2`: 7.65%; `Cc1nccn1-c1ccc(N2CCC(NC(C)C(C)C)CC2)cc1` (stereo not drawn): -7.33%.
Consider `COc1cc(C(=O)NS(=O)(=O)c2cncc(Br)c2)cc(Cl)c1OC`, for which the cytotoxicity at 10 µM is -2.21%.
The value for `CN(Cc1ccc(Br)c2cccnc12)S(C)(=O)=O` was 2.92%.
Next, `c1ccc(Cc2nnc(CN3CCn4c(nnc4C4CC4)C3)o2)cc1`: -0.192%.
Regarding `C=Cc1ccc(C(=O)N2CCCC(Nc3ccc(F)cc3)C2)cc1` (stereo not drawn), the cytotoxicity at 10 µM was -22.1%.
The value for `Cn1nccc1CCC(=O)N1CCCC(c2cnccn2)C1` (stereo not drawn) was -22.7%.
The value for `CN1CCOC(CNCc2coc(-c3ccc(Cl)cc3)n2)C1` (stereo not drawn) was -9.99%; that for `CC(=O)N1CCCC1c1ccc(CN2CCOCC2)cn1` (stereo not drawn) was 5.83%.
As to `CC(C)N(CC1CCCN(Cc2ccon2)C1)C(=O)OC(C)(C)C` (stereo not drawn), the cytotoxicity at 10 µM worked out at 7.09%.
The value for `CCC1c2cccn2CCN1C(=O)c1ccno1` (stereo not drawn) was -8.58%.
As to `Cc1nc(O)cc(C2CCN(C(=O)c3ccsc3)CC2)n1`, the cytotoxicity at 10 µM was -4.97%.
Next, `COCCCC(=O)Nc1cc(Cl)c(Cl)cn1`: 87%; `CC(C)(C)n1cc(C(=O)N2CCCN(Cc3cccs3)CC2)cn1`: -5.95%; `O=C(c1cc(C2CCCCN2C(=O)C2CCC2)n[nH]1)N1CCOCC1` (stereo not drawn): -14%.
Next, `CCC(=O)N1CCC(Cc2ccccc2-c2ccncc2)(C(N)=O)C1` (stereo not drawn): -25.3%; `COCCNc1nnc(-c2ccccn2)s1`: 6.1%.
The value for `Cc1nc(CNC2CCc3nc(C(C)C)nn3C2)oc1C` (stereo not drawn) was -4.1%; that for `COC(=O)NCC(=O)N1CCCCC1c1nc2cc(F)ccc2[nH]1` (stereo not drawn) was -1.41%.
As for `Cc1ncc(CNC(=O)c2nn(C)c3c2CS(=O)(=O)CC3)s1`, the cytotoxicity at 10 µM is -2.44%.
Next, `CC(C)CN1CCCC2(CCN(c3ccccn3)C2)C1` (stereo not drawn): -1.22%.
As for `CN(C)C(CNC(=O)c1ccc(-n2cnnn2)cc1)c1ccccc1Cl` (stereo not drawn), the cytotoxicity at 10 µM was -8.16%.
The value for `CC(O)C1CCN(C(=O)CCOc2ccccc2F)CC1` (stereo not drawn) was -5.63%; that for `CCOc1ccccc1CNC1CCCN(Cc2noc(C)n2)C1` (stereo not drawn) was -13.1%.
Take `CCN(Cc1ccncc1)C1CCCN(C/C=C/c2ccc(F)cc2)C1` (stereo not drawn): the cytotoxicity at 10 µM amounted to 6.61%.
For the molecule `CCO[C@@H]1CCN(c2ccc(C)nn2)[C@@H]1Cc1cnn(C)c1`, the cytotoxicity at 10 µM amounted to 2.2%.
The value for `Cc1nnc(NCc2ccccc2F)c(C#N)c1C` was -9.71%; that for `Cc1ccncc1C(=O)N1CCCC(C(=O)CCc2ccccc2)C1` (stereo not drawn) was 18%; that for `Cc1occc1C(=O)N1CCn2c(Cn3cncn3)cnc2C1C` (stereo not drawn) was -5.17%.
Next, `Cc1nn(C)c(Cl)c1C1CCCN1C(=O)c1nccnc1N` (stereo not drawn): -6.9%; `O=C(N[C@@H]1CN(Cc2cccc3[nH]ccc23)C[C@H]1O)c1cscn1`: -2.86%; `O=C(NC1CC1)N1C[C@@H]2CCN(C(=O)c3cscn3)[C@@H]2C1`: -0.025%.
Next, `CC(C)NC(=O)N1CCOC2(CCNCC2)C1`: -2.69%.

(Values after ChEMBL document CHEMBL4513216, “Probing the Open Global Health Chemical Diversity Library for Multistage-Active Starting Points for Next-Generation Antimalarials” (ACS Infect Dis, 2020).)
